Measured values reported in paper PMC2855844 (Cancer immunology, immunotherapy : CII, 2009).
Entries after “also recorded” stand apart in the source; their conditions may differ.

Experiments:
H2-K^d = H2-K^d (Mus musculus, UniProt P01902); assay: MHC stabilization assay; type: binding; conditions: T2-K^d cells, 37°C, MFI with anti-H2-K^d mAb and FITC-conjugated anti-mouse IgG
How it was run: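 Peptide-pulsed T2-Kd cells were kept at 37°C, then stained with anti-H2-Kd mAb (HB159) and FITC-conjugated anti-mouse IgG. Surface Kd was read as mean fluorescence intensity. Reference samples were unpulsed cells and peptide-pulsed cells held at 4°C.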

Meth A-specific CTL = type: cell-based, mouse; conditions: E/T ratio 6:1, 4 h ^51Cr-release
How it was run: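 Targets were T2-Kd cells pulsed with peptide, labeled with Na51CrO4, and plated at 1 × 10^3 per well. Meth A-specific CTL (cloned CD3+CD4−CD8+NK-1.1− line from Meth A-immune BALB/c mice) were added at E:T 6:1. Release was measured over 4 h and expressed as % specific lysis.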

human CD8^+ T cells = assay: in vitro stimulation of human CD8^+ T cells; type: cell-based; conditions: preliminary findings; listed as Hsd17b12^114T peptide
[1] = T2-K^d cells pulsed with peptide

H2-K^d, sequence (P01902 whole entry, looked up): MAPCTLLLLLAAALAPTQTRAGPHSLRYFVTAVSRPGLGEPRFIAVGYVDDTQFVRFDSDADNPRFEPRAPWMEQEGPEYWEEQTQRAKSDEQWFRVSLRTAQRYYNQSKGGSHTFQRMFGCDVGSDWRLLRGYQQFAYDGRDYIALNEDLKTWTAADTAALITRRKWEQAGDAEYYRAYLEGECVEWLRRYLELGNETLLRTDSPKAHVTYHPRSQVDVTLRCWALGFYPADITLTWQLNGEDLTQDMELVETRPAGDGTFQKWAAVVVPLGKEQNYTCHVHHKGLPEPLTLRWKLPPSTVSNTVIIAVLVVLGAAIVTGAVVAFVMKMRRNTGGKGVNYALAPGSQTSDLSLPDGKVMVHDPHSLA

affinity for H2-K^d molecules (H2-K^d) | Sequence | affinity of Meth A CTL for peptide (Meth A-specific CTL; [1]) | recognition by Meth A-specific CTL (in words) (Meth A-specific CTL; [1]) | fold higher affinity of Meth A CTL (TYDKIKTGL vs IYDKIKTGL) (Meth A-specific CTL; TYDKIKTGL over IYDKIKTGL, T2-K^d cells) | immunogenicity, stimulation of human CD8^+ T cells in vitro (human CD8^+ T cells)
~ 1 × 10^−8 M | IYDKIKTGL | < 1e-08 M | – | – | –
~ 1 × 10^−8 M | TYDKIKTGL | ~ 1 × 10^−10 M | recognized by the Meth A-specific CTL | 100 × | immunogenic; also recorded: can induce effectors cross-reactive against the HSD17B12_114–122 peptide, naturally presented by human tumor cell lines
